An excerpt weighted towards active compounds, which were near 12% of everything screened.
b-catenin transl: beta-catenin nuclear translocation modulation; HeLa beta-catenin nuclear translocation, immunofluorescence imaging; nuclear translocation activity, % at 5 µM; 190,000 tested, 0.3% active;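 active = nuclear translocation activity above 50% at 5 µM, with a well cell count of 50 or more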;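 note: per-cell ratio of nuclear to cytoplasmic median beta-catenin stain intensity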
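assay system = human HeLa cells, endogenous beta-catenin | times = compound treatment 24 h, 37°C, 5% CO2 | detection = Anti-beta-catenin immunofluorescence on PFA-fixed, Triton-permeabilized cells, DAPI nuclei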
Dynein cargo inh: dynein cargo transport inhibition | z-score, hits read low | 3617.4 mouse cells, GR-EGFP nuclear translocation imaging; test concentration mostly 20 µM; stimulated with dexamethasone, 1 µM; stronger effect = lower value | 220,000 tested, 0.47% active;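 active = plate z-score of nuclear minus cytoplasmic receptor signal below a set negative limit, without overly bright fluorescence or cell loss, cut at about -3.5 in these data, passing the limit was not always enough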;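 note: z-score of nuclear minus cytoplasmic ring GR-EGFP intensity difference per well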
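Schedule: 48 h induction, then 1 h compound, then 30 min agonist, 37 °C. Buffer or medium: tetracycline-free induction medium containing charcoal-stripped FBS. Reagent: 1.0 µM final dexamethasone stimulus. Evaluation: nuclear versus cytoplasmic GR-EGFP signal, averaged per well. Signal: high-content fluorescence imaging after fixation.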
MT stabilizer: stabilizes microtubules in HeLa cells | % tubulin-high responders, % at 10 µM | AID 2205 | 200,000 tested, 0.83% active | HeLa tubulin immunostaining HCS, 24 h; share of cells brighter than vehicle mean+2SD;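 active = plate Z-score above 3 for both tubulin-high and condensed-nucleus cell shares, with cell loss under 80%, at 10 µM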;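 note: anti alpha tubulin signal scored within the nucleus-defined area of each cell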
Lmaj promast: Leishmania major promastigote growth inhibition. inhibition, % at 10 µM. AID 1063. 200,000 tested, 9% active. Leishmania major promastigotes, resazurin fluorescence viability; in the data active = inhibition above about 50%;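 note: promastigotes grown with compound for 44 hours at 28 °C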
CHOP inh: CHOP inhibition in unfolded protein response. inhibition, % at 10 µM. 220,000 tested, 3.8% active. CHO-K1 CHOP-promoter luciferase, tunicamycin-induced, 15-18 h;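 active = compounds that reduced the stress-induced luciferase reporter signal by more than about 70% of percent inhibition, limit read from the data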
Autophagy mod: autophagy modulation, high-content screen. 190,000 tested, 0.98% active. calls only at 10 µM (by protocol). AID 463193. MEF GFP-LC3 puncta imaging; test concentration mostly 10 µM;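 active = percentage of spot-positive cells more than 3 SD above its plate mean, without a fluorescence outlier flag or 80% toxicity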
Each line names hits and unclear results; the compound was inactive in the other large screens.

O=C(NCc1ccc2c(c1)OCO2)C(=O)NC1CCCCC1	none
CCOc1ccc(N=C2NC(=O)SC2CC(=O)OC)cc1 (centres undefined)	none (no result: MT stabilizer, Lmaj promast, Autophagy mod)
CCOC(=O)c1cccc(NS(=O)(=O)c2ccc(NC(C)=O)cc2)c1	none (no result: b-catenin transl)
CCOC(=O)C1CCN(C(=O)c2ccc(CNS(=O)(=O)c3ccc(OC)cc3)cc2)CC1	Autophagy mod active
CCn1c(=NC(=O)c2ccc(S(=O)(=O)N3CCOCC3)cc2)sc2cccc(OC)c21	Lmaj promast 100, CHOP inh 83 (no result: b-catenin transl)
COc1ccc(NC(=O)Cn2nnc(-c3ccccc3NC(=O)c3ccco3)n2)cc1	CHOP inh 82
Fc1ccc(NC(=S)N2CCCC2)cc1Cl	Lmaj promast 95
CC1(C)Oc2ccc(C(=O)NC3CCCC3)cc2N(CC(=O)NC2CCCCC2)C1=O	none
Oc1ccc[n+](CCCCC[n+]2cccc(O)c2)c1	none (no result: MT stabilizer, Lmaj promast, Autophagy mod)
Cc1ccc(S(=O)(=O)n2nc(OC(=O)C3CCCCC3)cc2N)cc1	none
CC(C)c1ccccc1NC(=O)COC(=O)c1c2c(nc3ccccc13)CCN(Cc1ccccc1)C2	Autophagy mod active (no result: b-catenin transl)
O=C1CCCCC1C(Nc1ccc(Br)cc1)c1ccccc1 (centres undefined)	CHOP inh 80
CN1CCN(C(=O)C23CCC(C)(c4nc5ccccc5nc42)C3(C)C)CC1 (centres undefined)	none
CCn1c(SCc2ccc(C#N)cc2)nnc1-c1ccc(S(=O)(=O)N2CCCCC2)cc1	none
C=C(C)C1CC=C(C)/C(=N/NC(=O)CNc2ccc(OCC)cc2)C1 (centres undefined)	Lmaj promast 100
CCN(CC)S(=O)(=O)c1cccc(NC(=O)c2cc(=O)[nH]c3ccccc23)c1	none
CCCOc1ccc(OCCN2CCCC(C)C2)cc1 (centres undefined)	Lmaj promast 96
Fc1ccc(C2CC(c3cccs3)=NN2C(=S)Nc2ccccc2)cc1 (centres undefined)	Lmaj promast 53
CC(C)CC(=O)NC(C)C(c1cccs1)N1CCOCC1 (centres undefined)	none (no result: MT stabilizer, Lmaj promast, Autophagy mod)
CCOC(=O)C1=C(N)Oc2cc(O)ccc2C1c1ccc([N+](=O)[O-])cc1 (centres undefined)	CHOP inh 94
N#C/C(=C\c1ccc(-c2ccc(F)cc2)o1)C(=O)Nc1nc(-c2cccs2)cs1	none
O=S(=O)(Nc1ccc(S(=O)(=O)Nc2ccccc2)cc1)c1ccccc1	none
CC(C)Cn1c(N)c(C(=O)CSc2cc(Cl)ccc2Cl)c(=O)n(C)c1=O	CHOP inh 96.0
O=C(Nc1ccc(Cl)cc1)Nc1ccccc1CC[N+](=O)[O-]	none
COC(=O)c1ccc(NC(=O)C(=O)N2CCN(C(=S)Nc3ccc(OC)cc3)CC2)cc1	none
COc1ccc(CN2CCN(C(=O)C3CCC(CNS(=O)(=O)c4ccc(C)cc4)CC3)CC2)c(OC)c1OC (centres undefined)	Autophagy mod active
COCC(COCCCNC(=O)Nc1ccc(Br)cc1)OC (centres undefined)	none
COCCNC(=O)c1c(N)n(CCC2=CCCCC2)c2nc3ccccc3nc12	Lmaj promast 100, CHOP inh 78 (no result: b-catenin transl)
Cc1ccc(-c2nnn(CC(=O)N(c3ccccc3F)C(C(=O)NC3CCCC3)c3ccco3)n2)o1 (centres undefined)	none
Cc1ccc(-n2c(SCc3ccc([N+](=O)[O-])cc3)nc3ccccc3c2=O)cc1	none
Cc1cc(OCCCCCNCCO)ccc1Cl	Lmaj promast 100.0
COc1ccc(CCNC(=O)CCCn2c(SCC(N)=O)nc3cc4c(cc3c2=O)OCO4)cc1OC	none
CCCn1nc(-c2nnc(-c3ccc(C)c(C)c3)o2)c2ccccc2c1=O	none
CCN1CCN(c2nc(-c3ccncc3)nc3ccccc23)CC1	Lmaj promast 100
Cc1ccc(-n2nnnc2-c2ccco2)cc1	none (no result: b-catenin transl)
COc1cc(/C=N/OCC(=O)NC2CCCCC2C)ccc1OCc1ccc(Cl)cc1 (centres undefined)	Lmaj promast 83 (no result: b-catenin transl)
Cc1cc(Cl)cc(Br)c1OCCCNCC(C)O (centres undefined)	none
COc1ccc(Cl)cc1Nc1nc(-c2sc(NC(=O)CC(C)C)nc2C)cs1	none
O=C(O)CCCNS(=O)(=O)c1ccc(NCc2ccccc2)c(C(=O)O)c1	none
O=c1c2ccccc2c(C=NCc2ccccn2)c(O)n1-c1ccccc1	none
CCCC(C(=O)NC1CCCC1)N(C(=O)Cn1nnc(-c2ccc(C)o2)n1)c1ccccc1OC (centres undefined)	Lmaj promast 77.2
O=S(=O)(Nc1ccc(N=Nc2ccc(O)c3ccccc23)cc1)c1ccccc1	Lmaj promast 86, CHOP inh 89
CCCC(=O)Nc1ccccc1NC(=O)c1ccc(OC(C)=O)cc1	none
O=C1C=C(Nc2ccc(O)cc2)C(=O)c2ccccc21	none (no result: MT stabilizer, Lmaj promast, Autophagy mod)
O=C(O)CNC(=O)/C(=C\c1ccc2c(c1)OCO2)NC(=O)c1ccc(Br)cc1	none
O=[N+]([O-])c1cc(S(=O)(=O)Nc2ccccc2)ccc1N1CCN(c2ccc(O)cc2)CC1	Lmaj promast 79.5
CCCN1Cc2cccc(C(=O)Nc3ccc4c(c3)OCCO4)c2C1=O	Lmaj promast 69, CHOP inh 78 (no result: b-catenin transl)
N/C(Cc1ccc([N+](=O)[O-])cc1)=N\OC(=O)C(c1ccccc1)c1ccccc1	CHOP inh 83
CC(C)CC(=O)OCC(=O)Nc1ccccc1Sc1ccccc1	CHOP inh 83.5 (no result: b-catenin transl)
Nc1ccc(Oc2cccc(Oc3ccc(N)cc3)c2)cc1	CHOP inh 88.5
Fc1ccc(NC(=S)Nc2ccc(F)c(Cl)c2)cc1Cl	Lmaj promast 97
CCOc1ccc2nc(Cl)c(C3CC(c4ccco4)=NN3S(=O)(=O)c3ccccc3)cc2c1 (centres undefined)	Lmaj promast 99.9
Cc1ccc(C2=NC(=O)/C(=C/c3cc(O)c(O)c(Br)c3)S2)cc1	CHOP inh 72 (no result: b-catenin transl)
COc1ccc(CN2CCC(CO)(Cc3ccccc3C(F)(F)F)CC2)c(F)c1	Lmaj promast 77
CC(C)Cn1c2c(c(O)c(C(=O)Nn3c(Cc4ccccc4)nc4ccccc4c3=O)c1=O)CCCC2	Lmaj promast 74
O=C(CSc1ncnc2ccccc12)NCC(=O)c1ccccc1	none
COc1ccc(NC(=O)CCN2CCCC(C)C2)cc1 (centres undefined)	none
[O-][n+]1c2ccc3nonc3c2nn1-c1ccccc1Cl	none (no result: b-catenin transl)
C=CCc1cc(C)ccc1OCCOCCn1ccnc1	Lmaj promast 97
O=C1CN(C(=O)COc2cccc(F)c2)c2ccccc2N1	none
CCc1ccc(NC(=O)Cc2ccc(-n3cccc3)cc2)cc1	Lmaj promast 86
Cc1ccc(C(=O)Nn2c(N)c(S(=O)(=O)c3ccc(C)cc3)c3nc4ccccc4nc32)cc1	none (no result: b-catenin transl)

Bioassay records deposited in PubChem by several laboratories.
